Measured values reported in ChEMBL document CHEMBL1154704, “Synthesis, anti-HCV, antioxidant, and peroxynitrite inhibitory activity of fused benzosuberone derivatives” (Eur J Med Chem, 2010).
≈ marks a conversion by molar mass, not a printed value.

How the values were obtained:
[1] = tested on: Hepatitis C virus; assay: Antiviral activity HCV in replicon cells assessed as inhibition of NS3-4A protease activity by RT-PCR; type: functional, Hepacivirus hominis
Method in brief: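 Replicon cells seeded at 1×10⁴/well; next day incubated at 37 °C with serially diluted agents in DMEM + 2% FBS + 0.5% DMSO for the indicated period. Total RNA extracted, HCV RNA copy number by quantitative RT-PCR; five replicates per point; ribavirin control. Cytotoxicity by MTS viability in same settings; Huh-7 1×10⁴ or HepG2 4×10⁴ cells/well.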

[2] = Inhibition of peroxynitrite-induced 3-nitrotyrosin formation by HPLC; type: functional
Method in brief: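 Equimolar tyrosine and peroxynitrite with compound at increasing concentrations in 100 mM phosphate buffer pH 7.4, 37 °C for 15 min. Peroxynitrite stock quantified at 302 nm (ε 1670 cm⁻¹ M⁻¹), held on ice ≤30 min after thawing. 3-Nitrotyrosine measured by HPLC; control peroxynitrite plus tyrosine; mean ± SD of 3 independent experiments.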

[3] = tested on: Radical scavenging activity; assay: Antioxidant activity assessed as DPPH radical scavenging activity by microplate reader assay; type: functional; set-up: concentration or dose not given beside the values
Method in brief: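 Compounds or ascorbic acid standard added to DPPH radical in methanol, ratio 1:9; incubated dark 37 °C 30 min; absorbance decrease read at 515 nm on plate reader. Blank of DMSO plus DPPH; solvent control taken as 0% scavenging. Triplicate; reported as % decrease in DPPH absorbance, mean ± SD.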

Structure (SMILES): CCOC(=O)c1cc2c(nc1C)-c1ccccc1CCC2
- MIC [1]: 3.58 µg/mL (≈ 12.7 µM)
- IC50 [2]: 329 µM
- Activity [3]: 54.4%

Structure (SMILES): N#Cc1cc2c([nH]c1=O)-c1ccccc1CCC2
- MIC [1]: 4.45 µg/mL (≈ 18.8 µM)
- IC50 [2]: 291 µM
- Activity [3]: 27.4%

Structure (SMILES): O=c1cc(-c2ccccc2)nc2n(-c3ccccc3)nc(-c3ccc4c(n3)-c3ccccc3CCC4)n12
- MIC [1]: 1.15 µg/mL (≈ 2.39 µM)
- IC50 [2]: 349 µM
- Activity [3]: 40%

Structure (SMILES): CC(=O)c1cc2c(nc1C)-c1ccccc1CCC2
- MIC [1]: 7.09 µg/mL (≈ 28.2 µM)
- IC50 [2]: 158 µM
- Activity [3]: 37.2%

Structure (SMILES): NC(=O)c1ncn([C@@H]2O[C@H](CO)[C@@H](O)[C@H]2O)n1 [RIBAVIRIN]
- MIC [1]: 16.1 µg/mL (≈ 66.1 µM)

Structure (SMILES): c1ccc2c(c1)CCCc1c[nH]nc1-2
- MIC [1]: 6.22 µg/mL (≈ 33.8 µM)
- IC50 [2]: 277 µM
- Activity [3]: 45.4%

Structure (SMILES): c1ccc2c(c1)CCCc1cnoc1-2
- MIC [1]: 7.66 µg/mL (≈ 41.4 µM)
- IC50 [2]: 149 µM
- Activity [3]: 44.1%

Structure (SMILES): O=C1O[C@H]([C@@H](O)CO)C(O)=C1O
- Activity [3]: 79%

Structure (SMILES): c1ccc2c(c1)CCCc1cnc3nc4ccccc4n3c1-2
- MIC [1]: 6 µg/mL (≈ 21 µM)
- IC50 [2]: 342 µM
- Activity [3]: 28.2%

Structure (SMILES): CN(C)/C=C1\CCCc2ccccc2C1=O
- IC50 [2]: 146 µM
- Activity [3]: 57.9%

Structure (SMILES): c1ccc2c(c1)CCCc1ccc(-c3ccc4ccccc4c3)nc1-2
- MIC [1]: 5.98 µg/mL (≈ 18.6 µM)
- IC50 [2]: 170 µM
- Activity [3]: 54.2%

Structure (SMILES): Cc1c(C)c2c(c(C)c1O)CCC(C)(C(=O)O)O2 (configuration not stated) [TROLOX]
- IC50 [2]: 58.4 µM

Structure (SMILES): c1ccc2c(c1)CCCc1cnc3ncnn3c1-2
- MIC [1]: 2.21 µg/mL (≈ 9.35 µM)
- IC50 [2]: 315 µM
- Activity [3]: 27.7%
